Experimental data taken from ChEMBL document CHEMBL5712901, “DOT1L inhibition blocks multiple myeloma cell proliferation by suppressing IRF4-MYC signaling” (2019).
The source made the active and inactive calls. The rule behind the calls is not given here.

Experiments:
RPMI-8226 [1] = assay: Induction of apoptosis in human RPMI-8226 cells assessed as early apoptotic cells at 1 uM for 6 days by annexin-V based propidium iodide staining based flow cytometric analysis (reference value: 8.16%); type: functional; details: time 6 day
MM1.S [2] = assay: Induction of apoptosis in human MM1.S cells assessed as necrotic cells at 1 uM for 6 days by annexin-V based propidium iodide staining based flow cytometric analysis (reference value: 1.8%); type: functional; details: time 6 day
MM1.S [3] = assay: Effect on human MM1.S cells assessed as change in PRDM1 mRNA level at 1 uM for 3 days by ChIP-qPCR analysis; type: functional, cell-based; details: time 3.0 day
In short: (§1)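 ChIP-qPCR for H3K79me2 at IRF4-MYC signaling genes after 1 μM inhibitor or DMSO for 3 days. Signal normalized to input DNA. An intergenic region 28 kb upstream of KLF2 served as negative control. Mean of 3 replications ± SEM.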

MM1.S [4] = assay: Upregulation of DOT1L in human MM1.S cells by qRT-PCR analysis; type: functional, cell-based
In short: (§2)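 Basal DOT1L transcript in untreated myeloma cell lines measured by qRT-PCR, normalized to ACTB; mean of 3 replicates with SEM.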

KMS-11 = assay: Upregulation of DOT1L in human KMS-11 cells by qRT-PCR analysis; type: functional, cell-based; in short: as §2
KMS-12-BM = assay: Upregulation of DOT1L in human KMS-12-BM cells by qRT-PCR analysis; type: functional, cell-based; in short: as §2
RPMI-8226 [5] = assay: Downregulation of H3K79me2 level in human RPMI-8226 cells at 1 uM for 3 days by ChIP-qPCR analysis; type: functional, cell-based; details: time 3.0 day; in short: as §1
MM1.S [6] = assay: Upregulation of IFN in human MM1.S cells assessed as increase in IFI44 gene at 1 uM for 6 days by qRT-PCR analysis; type: functional, cell-based; details: time 6.0 day
RPMI-8226 [7] = assay: Upregulation of CARD6 gene in human RPMI-8226 cells at 1 uM for 6 days by; type: functional, cell-based; details: time 6.0 day
RPMI-8226 [8] = assay: Upregulation of COL16A1 gene in human RPMI-8226 cells at 1 uM for 6 days by; type: functional, cell-based; details: time 6.0 day
In short: (§3)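 Human myeloma lines RPMI-8226 and MM.1S exposed to 1 μM DOT1L inhibitor, or DMSO, for 6 days. Whole-genome expression profiled on gene expression microarray.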

RPMI-8226 [9] = assay: Upregulation of EMID1 gene in human RPMI-8226 cells at 1 uM for 6 days by; type: functional, cell-based; details: time 6.0 day; in short: as §3
RPMI-8226 [10] = assay: Upregulation of FZD1 gene in human RPMI-8226 cells at 1 uM for 6 days by; type: functional, cell-based; details: time 6.0 day; in short: as §3
RPMI-8226 [11] = assay: Upregulation of IL13RA1 gene in human RPMI-8226 cells at 1 uM for 6 days by; type: functional, cell-based; details: time 6.0 day
RPMI-8226 [12] = assay: Upregulation of ISG15 gene in human RPMI-8226 cells at 1 uM for 6 days by; type: functional, cell-based; details: time 6.0 day
RPMI-8226 [13] = assay: Upregulation of MILR1 gene in human RPMI-8226 cells at 1 uM for 6 days by; type: functional, cell-based; details: time 6.0 day
RPMI-8226 [14] = assay: Upregulation of NEURL1B gene in human RPMI-8226 cells at 1 uM for 6 days by; type: functional, cell-based; details: time 6.0 day
RPMI-8226 [15] = assay: Upregulation of NOG gene in human RPMI-8226 cells at 1 uM for 6 days by; type: functional, cell-based; details: time 6.0 day
RPMI-8226 [16] = assay: Upregulation of PRRT2 gene in human RPMI-8226 cells at 1 uM for 6 days by; type: functional, cell-based; details: time 6.0 day
RPMI-8226 [17] = assay: Upregulation of PTGER4 gene in human RPMI-8226 cells at 1 uM for 6 days by; type: functional, cell-based; details: time 6.0 day
RPMI-8226 [18] = assay: Upregulation of PTPRD gene in human RPMI-8226 cells at 1 uM for 6 days by; type: functional, cell-based; details: time 6.0 day
RPMI-8226 [19] = assay: Upregulation of RGS1 gene in human RPMI-8226 cells at 1 uM for 6 days by; type: functional, cell-based; details: time 6.0 day
RPMI-8226 [20] = assay: Upregulation of S100A10 gene in human RPMI-8226 cells at 1 uM for 6 days by; type: functional, cell-based; details: time 6.0 day
RPMI-8226 [21] = assay: Upregulation of SAP30L gene in human RPMI-8226 cells at 1 uM for 6 days by; type: functional, cell-based; details: time 6.0 day
RPMI-8226 [22] = assay: Upregulation of SERPINB1 gene in human RPMI-8226 cells at 1 uM for 6 days by; type: functional, cell-based; details: time 6.0 day
RPMI-8226 [23] = assay: Upregulation of SORL1 gene in human RPMI-8226 cells at 1 uM for 6 days by; type: functional, cell-based; details: time 6.0 day
RPMI-8226 [24] = assay: Upregulation of ZG16B gene in human RPMI-8226 cells at 1 uM for 6 days by; type: functional, cell-based; details: time 6.0 day
MM1.S [25] = assay: Upregulation of BCL6 gene in human MM1.S cells at 1 uM for 6 days by; type: functional, cell-based; details: time 6.0 day
MM1.S [26] = assay: Upregulation of CAPN2 gene in human MM1.S cells at 1 uM for 6 days by; type: functional, cell-based; details: time 6.0 day
MM1.S [27] = assay: Upregulation of CCDC96 gene in human MM1.S cells at 1 uM for 6 days by; type: functional, cell-based; details: time 6.0 day
MM1.S [28] = assay: Upregulation of CCR5 gene in human MM1.S cells at 1 uM for 6 days by; type: functional, cell-based; details: time 6.0 day
MM1.S [29] = assay: Upregulation of CMTM3 gene in human MM1.S cells at 1 uM for 6 days by; type: functional, cell-based; details: time 6.0 day; in short: as §3
MM1.S [30] = assay: Upregulation of CTSH gene in human MM1.S cells at 1 uM for 6 days by; type: functional, cell-based; details: time 6.0 day; in short: as §3
MM1.S [31] = assay: Upregulation of GTF2IRD2 gene in human MM1.S cells at 1 uM for 6 days by; type: functional, cell-based; details: time 6.0 day; in short: as §3
MM1.S [32] = assay: Upregulation of HLA-DRB5 gene in human MM1.S cells at 1 uM for 6 days by; type: functional, cell-based; details: time 6.0 day
MM1.S [33] = assay: Upregulation of ID2 gene in human MM1.S cells at 1 uM for 6 days by; type: functional, cell-based; details: time 6.0 day
MM1.S [34] = assay: Upregulation of IQCE gene in human MM1.S cells at 1 uM for 6 days by; type: functional, cell-based; details: time 6.0 day
MM1.S [35] = assay: Upregulation of LRRC56 gene in human MM1.S cells at 1 uM for 6 days by; type: functional, cell-based; details: time 6.0 day
MM1.S [36] = assay: Upregulation of MS4A4A gene in human MM1.S cells at 1 uM for 6 days by; type: functional, cell-based; details: time 6.0 day
MM1.S [37] = assay: Upregulation of NOG gene in human MM1.S cells at 1 uM for 6 days by; type: functional, cell-based; details: time 6.0 day
MM1.S [38] = assay: Upregulation of RAB37 gene in human MM1.S cells at 1 uM for 6 days by; type: functional, cell-based; details: time 6.0 day
MM1.S [39] = assay: Upregulation of RAPGEF2 gene in human MM1.S cells at 1 uM for 6 days by; type: functional, cell-based; details: time 6.0 day
MM1.S [40] = assay: Upregulation of S100A10 gene in human MM1.S cells at 1 uM for 6 days by; type: functional, cell-based; details: time 6.0 day
MM1.S [41] = assay: Upregulation of TLE1 gene in human MM1.S cells at 1 uM for 6 days by; type: functional, cell-based; details: time 6.0 day
MM1.S [42] = assay: Upregulation of TP53I11 gene in human MM1.S cells at 1 uM for 6 days by; type: functional, cell-based; details: time 6.0 day
MM1.S [43] = assay: Upregulation of ZG16B gene in human MM1.S cells at 1 uM for 6 days by; type: functional, cell-based; details: time 6.0 day
MM1.S [44] = assay: Effect on human MM1.S cells assessed as change in IRF4 mRNA level at 1 uM for 6 days by qRT-PCR analysis; details: time 6.0 day
RPMI-8226 [45] = assay: Effect on human RPMI-8226 cells assessed as change in IRF4 mRNA level at 1 uM for 6 days by qRT-PCR analysis; details: time 6.0 day

CC(C)N(C[C@H]1O[C@@H](n2cnc3c(N)ncnc32)[C@H](O)[C@@H]1O)[C@H]1C[C@@H](CCc2nc3cc(C(C)(C)C)ccc3[nH]2)C1 [PINOMETOSTAT]
Activity (RPMI-8226 [1]): 15%
Activity (MM1.S [2]): 2.47%
Activity (MM1.S [3]): Active

CC(C)N(CCCNC(=O)Nc1ccc(C(C)(C)C)cc1)C[C@H]1O[C@@H](n2cc(Br)c3c(N)ncnc32)[C@H](O)[C@@H]1O
Activity (MM1.S [4]): Active
Activity (KMS-11): Active
Activity (KMS-12-BM): Active
Activity (RPMI-8226 [5]): Active
Activity (MM1.S [6]): Active
Activity (RPMI-8226 [7]): Active
Activity (RPMI-8226 [8]): Active
Activity (RPMI-8226 [9]): Active
Activity (RPMI-8226 [10]): Active
Activity (RPMI-8226 [11]): Active
Activity (RPMI-8226 [12]): Active
Activity (RPMI-8226 [13]): Active
Activity (RPMI-8226 [14]): Active
Activity (RPMI-8226 [15]): Active
Activity (RPMI-8226 [16]): Active
Activity (RPMI-8226 [17]): Active
Activity (RPMI-8226 [18]): Active
Activity (RPMI-8226 [19]): Active
Activity (RPMI-8226 [20]): Active
Activity (RPMI-8226 [21]): Active
Activity (RPMI-8226 [22]): Active
Activity (RPMI-8226 [23]): Active
Activity (RPMI-8226 [24]): Active
Activity (MM1.S [25]): Active
Activity (MM1.S [26]): Active
Activity (MM1.S [27]): Active
Activity (MM1.S [28]): Active
Activity (MM1.S [29]): Active
Activity (MM1.S [30]): Active
Activity (MM1.S [31]): Active
Activity (MM1.S [32]): Active
Activity (MM1.S [33]): Active
Activity (MM1.S [34]): Active
Activity (MM1.S [35]): Active
Activity (MM1.S [36]): Active
Activity (MM1.S [37]): Active
Activity (MM1.S [38]): Active
Activity (MM1.S [39]): Active
Activity (MM1.S [40]): Active
Activity (MM1.S [41]): Active
Activity (MM1.S [42]): Active
Activity (MM1.S [43]): Active
Activity (MM1.S [44]): Active
Activity (RPMI-8226 [45]): Active
